Test results published in ChEMBL document CHEMBL1811848 (Bioorg Med Chem Lett, 2011).
Active and inactive are the calls of the source. The rule behind the calls is not given here.

Legend:
Rattus norvegicus [1] = experiment: Toxicity in female Wistar rat assessed as SGPT level at 3 mg/kg, po measured after 28 days (reference value: 30.44 +/- 1.59 U/L); format: organism-based; design: dose 3 mg/kg, route oral; conditions: in vivo, 672 h
Mus musculus [2] = experiment: Antihyperglycemic activity in db/db mouse assessed as reduction in plasma glucose level at 1 mg/kg, po; format: functional; design: scale not given: the % may be the effect or the level left
Mus musculus [3] = experiment: Hypolipidemic activity in db/db mouse assessed as reduction in triglyceride level at 3 mg/kg, po; format: functional; design: scale not given: the % may be the effect or the level left
Rattus norvegicus [4] = experiment: Toxicity in male Wistar rat assessed as creatinine level at 30 mg/kg, po measured after 28 days (reference value: 0.47 +/- 0.03 mg/dl); format: organism-based; design: dose 30 mg/kg, route oral; conditions: in vivo, 672 h
Rattus norvegicus [5] = experiment: Toxicity in female Wistar rat assessed as albumin level at 30 mg/kg, po measured after 28 days (reference value: 3.92 +/- 0.18 g.dl); format: organism-based; design: dose 30 mg/kg, route oral; conditions: in vivo, 672 h
Mus musculus [6] = experiment: Hypolipidemic activity in db/db mouse assessed as reduction in triglyceride level at 1 mg/kg, po; format: functional; design: scale not given: the % may be the effect or the level left
Rattus norvegicus [7] = experiment: Toxicity in female Wistar rat assessed as change in body weight at 3 mg/kg, po measured after 28 days relative to control; format: organism-based; design: dose 3 mg/kg, route oral; conditions: in vivo, 672 h
Outline: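 Wistar rats received 3 or 30 mg/kg orally for 28 days. Body weight was recorded weekly, and the % change in body weight over the study is tabulated.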

Rattus norvegicus [8] = experiment: Toxicity in female Wistar rat assessed as SGOT level at 3 mg/kg, po measured after 28 days (reference value: 155.70 +/- 6.56 U/L); format: organism-based; design: dose 3 mg/kg, route oral; conditions: in vivo, 672 h
Rattus norvegicus [9] = experiment: Toxicity in male Wistar rat assessed as SGPT level at 3 mg/kg, po measured after 28 days (reference value: 34.24 +/- 2.13 U/L); format: organism-based; design: dose 3 mg/kg, route oral; conditions: in vivo, 672 h
[10] = target: T1, Peroxisome proliferator-activated receptor gamma (Homo sapiens, UniProt P37231); experiment: Transactivation of human PPARgamma expressed in human HepG2 cells co-transfected with PPRE3-TK-Luc by luciferase reporter gene assay; format: cell-based
T1 sequence (P37231 whole entry): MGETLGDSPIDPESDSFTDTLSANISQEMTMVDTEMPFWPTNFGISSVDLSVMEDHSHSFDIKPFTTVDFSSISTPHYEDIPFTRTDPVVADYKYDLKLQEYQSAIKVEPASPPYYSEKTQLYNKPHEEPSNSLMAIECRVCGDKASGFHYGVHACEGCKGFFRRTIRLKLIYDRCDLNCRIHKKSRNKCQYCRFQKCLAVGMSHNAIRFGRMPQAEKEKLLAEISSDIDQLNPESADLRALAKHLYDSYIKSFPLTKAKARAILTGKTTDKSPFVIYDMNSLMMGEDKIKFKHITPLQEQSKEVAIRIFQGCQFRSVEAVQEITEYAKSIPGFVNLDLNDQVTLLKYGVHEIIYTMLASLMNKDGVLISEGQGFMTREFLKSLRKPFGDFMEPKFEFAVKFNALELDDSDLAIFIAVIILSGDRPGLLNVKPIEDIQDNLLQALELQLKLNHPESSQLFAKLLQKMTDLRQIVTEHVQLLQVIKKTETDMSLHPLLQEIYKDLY
Outline: (§1)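 HepG2 cells transfected with pSG5 vector carrying hPPARα, hPPARγ or hPPARδ cDNA, co-transfected with PPRE3-TK-luc. Firefly luciferase activity measured with a commercial kit. β-galactosidase activity read on an ELISA reader. Controls: WY14643 (α), rosiglitazone (γ), GW501516 (δ).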

Rattus norvegicus [11] = experiment: Toxicity in male Wistar rat assessed as change in body weight at 3 mg/kg, po measured after 28 days relative to control; format: organism-based; design: dose 3 mg/kg, route oral; conditions: in vivo, 672 h
Rattus norvegicus [12] = experiment: Toxicity in male Wistar rat assessed as urea level at 3 mg/kg, po measured after 28 days (reference value: 30.52 +/- 0.79 mg/dl); format: organism-based; design: dose 3 mg/kg, route oral; conditions: in vivo, 672 h
Rattus norvegicus [13] = experiment: Toxicity in female Wistar rat assessed as glucose level at 30 mg/kg, po measured after 28 days (reference value: 69.94 +/- 2.30 mg/dl); format: organism-based; design: dose 30 mg/kg, route oral; conditions: in vivo, 672 h
Mus musculus [14] = experiment: Antihyperglycemic activity in db/db mouse assessed as reduction in plasma glucose level at 3 mg/kg, po; format: functional; design: scale not given: the % may be the effect or the level left
Mus musculus [15] = species: Mus musculus; experiment: Antihyperglycemic activity in db/db mouse assessed as reduction in plasma glucose level; format: functional
Mus musculus [16] = experiment: Hypolipidemic activity in db/db mouse assessed as reduction in triglyceride level at 0.003 mg/kg, po; format: functional; design: scale not given: the % may be the effect or the level left
Rattus norvegicus [17] = experiment: Toxicity in female Wistar rat assessed as SGPT level at 30 mg/kg, po measured after 28 days (reference value: 30.44 +/- 1.59 U/L); format: organism-based; design: dose 30 mg/kg, route oral; conditions: in vivo, 672 h
Rattus norvegicus [18] = experiment: Toxicity in female Wistar rat assessed as thymus to body weight ratio at 30 mg/kg, po measured after 28 days (reference value: 0.094 +/- 0.01); format: organism-based; design: dose 30 mg/kg, route oral; conditions: in vivo, 672 h
Rattus norvegicus [19] = experiment: Toxicity in male Wistar rat assessed as spleen to body weight ratio at 3 mg/kg, po measured after 28 days (reference value: 0.215 +/- 0.007); format: organism-based; design: dose 3 mg/kg, route oral; conditions: in vivo, 672 h
Rattus norvegicus [20] = experiment: Toxicity in male Wistar rat assessed as SGPT level at 30 mg/kg, po measured after 28 days (reference value: 34.24 +/- 2.13 U/L); format: organism-based; design: dose 30 mg/kg, route oral; conditions: in vivo, 672 h
[21] = target: T2, Peroxisome proliferator-activated receptor delta (Homo sapiens) (UniProt Q03181); experiment: Transactivation of human PPARdelta expressed in human HepG2 cells co-transfected with PPRE3-TK-Luc by luciferase reporter gene assay; format: cell-based; outline: as §1
T2 sequence (whole entry): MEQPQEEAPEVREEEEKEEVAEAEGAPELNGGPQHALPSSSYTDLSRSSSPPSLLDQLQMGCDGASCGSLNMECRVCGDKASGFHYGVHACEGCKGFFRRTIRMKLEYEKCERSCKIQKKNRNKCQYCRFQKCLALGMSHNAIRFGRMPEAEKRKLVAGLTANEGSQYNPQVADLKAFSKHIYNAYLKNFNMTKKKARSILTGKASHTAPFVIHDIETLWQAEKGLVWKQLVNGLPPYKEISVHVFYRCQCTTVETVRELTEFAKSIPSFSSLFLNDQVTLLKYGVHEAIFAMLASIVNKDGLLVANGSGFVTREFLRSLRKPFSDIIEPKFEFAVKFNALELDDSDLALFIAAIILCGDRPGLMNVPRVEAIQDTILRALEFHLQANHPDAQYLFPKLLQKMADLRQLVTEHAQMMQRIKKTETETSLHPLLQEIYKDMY

Rattus norvegicus [22] = experiment: Toxicity in female Wistar rat assessed as liver to body weight ratio at 30 mg/kg, po measured after 28 days (reference value: 3.091 +/- 0.087); format: organism-based; design: dose 30 mg/kg, route oral; conditions: in vivo, 672 h
Rattus norvegicus [23] = experiment: Toxicity in female Wistar rat assessed as ovary to body weight ratio at 30 mg/kg, po measured after 28 days (reference value: 0.039 +/- 0.005); format: organism-based, Female gonad; design: dose 30 mg/kg, route oral; conditions: in vivo, 672 h
Rattus norvegicus [24] = experiment: Toxicity in male Wistar rat assessed as albumin level at 30 mg/kg, po measured after 28 days (reference value: 3.66 +/- 0.10 g.dl); format: organism-based; design: dose 30 mg/kg, route oral; conditions: in vivo, 672 h
Mus musculus [25] = experiment: Hypolipidemic activity in Swiss albino mouse assessed as reduction in triglyceride level at 0.3 mg/kg, po; format: functional; design: scale not given: the % may be the effect or the level left
Rattus norvegicus [26] = experiment: Toxicity in male Wistar rat assessed as adrenal to body weight ratio at 30 mg/kg, po measured after 28 days (reference value: 0.018 +/- 0.001); format: organism-based; design: dose 30 mg/kg, route oral; conditions: in vivo, 672 h
Rattus norvegicus [27] = experiment: Toxicity in female Wistar rat assessed as spleen to body weight ratio at 3 mg/kg, po measured after 28 days (reference value: 0.237 +/- 0.012); format: organism-based; design: dose 3 mg/kg, route oral; conditions: in vivo, 672 h

CCO[C@@H](Cc1ccc(OCCc2nc(-c3ccc(C)s3)oc2C)cc1)C(=O)O
Activity (Rattus norvegicus [1]): 22.46 U/L
Activity (Mus musculus [2]): 59.7%
Activity (Mus musculus [3]): 55.1%
Activity (Rattus norvegicus [4]): 0.37 mg/dL
Activity (Rattus norvegicus [5]): 4.12 g/dL
Activity (Mus musculus [6]): 64.2%
Activity (Rattus norvegicus [7]): 21.77%
Activity (Rattus norvegicus [8]): 157.09 U/L
Activity (Rattus norvegicus [9]): 28.54 U/L
EC50 [10]: 0.018 nM
Activity (Rattus norvegicus [11]): 33.99%
Activity (Rattus norvegicus [12]): 31.24 mg/dL
Activity (Rattus norvegicus [13]): 91.79 mg/dL
Activity (Mus musculus [14]): 62.2%
ED50 (Mus musculus [15]): 0.166 mg/kg
Activity (Mus musculus [16]): 7.2%
Activity (Rattus norvegicus [17]): 35.21 U/L
Ratio (Rattus norvegicus [18]): 0.066
Ratio (Rattus norvegicus [19]): 0.223
Activity (Rattus norvegicus [20]): 33.03 U/L
Activity [21]: inactive
Ratio (Rattus norvegicus [22]): 7.075
Ratio (Rattus norvegicus [23]): 0.024
Activity (Rattus norvegicus [24]): 4.12 g/dL
Activity (Mus musculus [25]): 80.8%
Ratio (Rattus norvegicus [26]): 0.018
Ratio (Rattus norvegicus [27]): 0.257
